Experimental data from ChEMBL document CHEMBL2311419, “Discovery of coumarin-dihydropyridine hybrids as bone anabolic agents” (J Med Chem, 2013).
The source made the active and inactive calls. The rule behind the calls is not given here.

Key:
[1] = species on record: Mus musculus; assay: Stimulation of alkaline phosphatase activity in mouse calvarial osteoblasts at 1 pM to 1 uM after 48 hrs by spectrophotometric analysis relative to nifedipine
[2] = Stimulation of alkaline phosphatase activity in mouse calvarial osteoblasts after 48 hrs by spectrophotometric analysis
In short: (§1)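 Calvarial osteoblasts were exposed to compounds over 1 pM to 1 µM. ALP activity was read spectrophotometrically as optical density at 405 nm. Results were expressed as % ALP activity, with EC50 and Emax derived from the concentration series.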

[3] = species on record: Mus musculus; assay: Stimulation of alkaline phosphatase activity in mouse calvarial osteoblasts assessed as concentration required for maximum activity after 48 hrs by spectrophotometric analysis; in short: as §1
[4] = species on record: Mus musculus; assay: Stimulation of alkaline phosphatase activity in mouse calvarial osteoblasts at 1 pM to 1 uM after 48 hrs by spectrophotometric analysis; in short: as §1
[5] = tested on: Calvarial osteoblast; assay: Induction of osteoblastogenesis in mouse calvarial osteoblasts assessed as increase in expression of ALP gene at 100 pM to 10 nM by qPCR analysis relative to control; format: functional
[6] = tested on: Calvarial osteoblast; assay: Induction of osteoblastogenesis in mouse calvarial osteoblasts assessed as increase in expression of BMP2 gene at 100 pM by qPCR analysis relative to control; format: functional, cell-based
[7] = tested on: Calvarial osteoblast; assay: Induction of osteoblastogenesis in mouse calvarial osteoblasts assessed as increase in BMP2 expression at 100 pM to 10 nM by Western blotting analysis; format: functional, cell-based
[8] = tested on: Calvarial osteoblast; assay: Induction of proliferation of mouse calvarial osteoblasts at 1 pM to 1 uM after 48 hrs; format: functional, cell-based
[9] = tested on: Calvarial osteoblast; assay: Induction of mineralization in mouse calvarial osteoblasts assessed as increase of mineralized nodules formation measuring concentration required for maximum activity after 21 days by alizarin red-S staining based spectrophotometric analysis; format: functional
[10] = tested on: Calvarial osteoblast; assay: Induction of osteoblastogenesis in mouse calvarial osteoblasts assessed as increase in expression of osteocalcin gene at 100 pM to 10 nM by qPCR analysis relative to control; format: functional
[11] = tested on: Calvarial osteoblast; assay: Induction of osteoblastogenesis in mouse calvarial osteoblasts assessed as increase in expression of RUNX2 gene at 100 pM by qPCR analysis relative to control; format: functional, cell-based
[12] = tested on: Calvarial osteoblast; assay: Induction of osteoblastogenesis in mouse calvarial osteoblasts assessed as increase in expression of BMP2 gene at 100 pM to 10 nM by qPCR analysis relative to control; format: functional
[13] = tested on: Calvarial osteoblast; assay: Induction of osteoblastogenesis in mouse calvarial osteoblasts assessed as increase in expression of COL1 gene at 100 pM to 10 nM by qPCR analysis relative to control; format: functional
[14] = tested on: Calvarial osteoblast; assay: Induction of osteoblastogenesis in mouse calvarial osteoblasts assessed as increase in expression of osteocalcin gene at 100 pM by qPCR analysis relative to control; format: functional, cell-based
[15] = Cytotoxicity against mouse calvarial osteoblasts assessed as cell viability at 1 pM to 1 uM after 48 hrs by MTT assay; format: cell-based; settings: calvarial osteoblast
[16] = tested on: Calvarial osteoblast; assay: Induction of osteoblastogenesis in mouse calvarial osteoblasts assessed as increase in expression of COL1 gene at 100 pM by qPCR analysis relative to control; format: functional, cell-based
[17] = tested on: Calvarial osteoblast; assay: Induction of osteoblastogenesis in mouse calvarial osteoblasts assessed as increase in expression of ALP gene at 100 pM by qPCR analysis relative to control; format: functional, cell-based
[18] = tested on: Calvarial osteoblast; assay: Induction of osteoblastogenesis in mouse calvarial osteoblasts assessed as increase in RUNX2 expression at 100 pM to 10 nM by Western blotting analysis; format: functional, cell-based
[19] = tested on: Calvarial osteoblast; assay: Induction of osteoblastogenesis in mouse calvarial osteoblasts assessed as increase in COL1 expression at 100 pM to 10 nM by Western blotting analysis; format: functional, cell-based
[20] = tested on: Calvarial osteoblast; assay: Induction of osteoblastogenesis in mouse calvarial osteoblasts assessed as increase in expression of RUNX2 gene at 100 pM to 10 nM by qPCR analysis relative to control; format: functional

CCOC(=O)C1=C(C)NC2=C(C(=O)CC(C)(C)C2)C1c1cc(C(C)CC)c2oc(=O)c(C(=O)OCC)cc2c1 (racemic)
Activity [1]: inactive
EC50 [2]: 1280 nM
Concentration giving maximum ALP activity [3]: 100 pM
Activity [4]: 3%

CCOC(=O)C1=C(C)NC2=C(C(=O)CC(C)(C)C2)C1c1cc(C(C)(C)C)c2oc(=O)c(C(=O)OCC)cc2c1 (racemic)
Activity [1]: inactive
EC50 [2]: 1560 nM
Concentration giving maximum ALP activity [3]: 10000 pM
Activity [4]: 4%

CCOC(=O)C1=C(C)NC2=C(C(=O)CCC2)C1c1cc(C(C)(C)C)c2oc(=O)c(C(=O)OCC)cc2c1 (racemic)
EC50 [2]: 1340 nM
Concentration giving maximum ALP activity [3]: 1 pM
Activity [4]: 13%

CCOC(=O)c1cc2cc(C3C(C(=O)OC)=C(C)NC4=C3C(=O)CCC4)cc(C(C)(C)C)c2oc1=O (racemic)
Activity [1]: inactive
EC50 [2]: 1310 nM
Concentration giving maximum ALP activity [3]: 1 pM
Activity [4]: 10%

CCOC(=O)c1cc2cc(C3C(C(=O)OC)=C(C)NC(C)=C3C(=O)OC)cc(C(C)(C)C)c2oc1=O
Activity [1]: inactive
EC50 [2]: 1040 nM
Concentration giving maximum ALP activity [3]: 1 pM
Activity [4]: 7%

COC(=O)C1=C(C)NC(C)=C(C(=O)OC)C1c1cc(C(C)(C)C)c2oc(=O)c(C(=O)OC)cc2c1
Activity [4]: inactive

CCOC(=O)c1cc2cc(C=O)cc(C(C)(C)C)c2oc1=O
Activity [4]: inactive

CCOC(=O)c1cc2cc(C=O)cc(C(C)CC)c2oc1=O (centres undefined)
Activity [1]: inactive
EC50 [2]: 1490 nM
Concentration giving maximum ALP activity [3]: 10000 pM
Activity [4]: 6%

CCOC(=O)c1cc2cc(C3C(C(=O)OC)=C(C)NC4=C3C(=O)CC(C)(C)C4)cc(C(C)(C)C)c2oc1=O (racemic)
EC50 [2]: 1090 nM
Concentration giving maximum ALP activity [3]: 1 pM
Activity [4]: 5%

CCC(C)c1cc(C=O)cc2cc(C(=O)OC)c(=O)oc12 (centres undefined)
Activity [4]: inactive

CCOC(=O)C1=C(C)NC2=C(C(=O)CCC2)C1c1cc(C(C)CC)c2oc(=O)c(C(=O)OCC)cc2c1 (racemic)
Activity [1]: 14%
EC50 [2]: 1010 nM
Concentration giving maximum ALP activity [3]: 1 pM
Activity [4]: 35%

CCOC(=O)c1cc2cc(C3C(C(=O)OC)=C(C)NC(C)=C3C(=O)OC)cc(C(C)CC)c2oc1=O (centres undefined)
Activity [1]: inactive
EC50 [2]: 1510 nM
Concentration giving maximum ALP activity [3]: 10000 pM
Activity [4]: 20%

CCOC(=O)C1=C(C)NC(C)=C(C(=O)OCC)C1c1cc(C(C)(C)C)c2oc(=O)c(C(=O)OC)cc2c1
Activity [1]: 28%
EC50 [2]: 1100 nM
fold change (FC) [5]: 1.5
Activity [6]: Active
Activity [7]: Active
Activity [8]: Active
Concentration giving maximum ALP activity [3]: 100 pM
Activity [4]: 70%
Concentration for maximum mineralization [9]: 100 pM
fold change (FC) [10]: 1.5
Activity [11]: Active
fold change (FC) [12]: 1.5
fold change (FC) [13]: 1.5
Activity [14]: Active
Activity [15]: Non-toxic
Activity [16]: Active
Activity [17]: Active
Activity [18]: Active
Activity [19]: Active
fold change (FC) [20]: 1.5

CCOC(=O)C1=C(C)NC(C)=C(C(=O)OCC)C1c1cc(C(C)CC)c2oc(=O)c(C(=O)OCC)cc2c1 (centres undefined)
Activity [1]: inactive
EC50 [2]: 1230 nM
Concentration giving maximum ALP activity [3]: 100 pM
Activity [4]: 4%

CCC(C)c1cc(C2C(C(=O)OC)=C(C)NC3=C2C(=O)CCC3)cc2cc(C(=O)OC)c(=O)oc12 (racemic)
Activity [1]: inactive
EC50 [2]: 1560 nM
Concentration giving maximum ALP activity [3]: 10000 pM
Activity [4]: 4%

COC(=O)C1=C(C)NC2=C(C(=O)CC(C)(C)C2)C1c1cc(C(C)(C)C)c2oc(=O)c(C(=O)OC)cc2c1 (racemic)
Activity [1]: inactive
EC50 [2]: 1530 nM
Concentration giving maximum ALP activity [3]: 10000 pM
Activity [4]: 10%

COC(=O)C1=C(C)NC(C)=C(C(=O)OC)C1c1ccccc1[N+](=O)[O-] [NIFEDIPINE]
EC50 [2]: 1450 nM
Activity [8]: Active
Activity [4]: 25%
Concentration for maximum mineralization [9]: 10000 pM

CCOC(=O)C1=C(C)NC2=C(C(=O)CC(C)(C)C2)C1c1cc(C(C)CC)c2oc(=O)c(C(=O)OC)cc2c1 (racemic)
Activity [1]: 17%
EC50 [2]: 1010 nM
fold change (FC) [5]: 1.5
Activity [6]: Active
Activity [7]: Active
Activity [8]: Active
Concentration giving maximum ALP activity [3]: 1 pM
Activity [4]: 43%
Concentration for maximum mineralization [9]: 100 pM
fold change (FC) [10]: 1.5
Activity [11]: Active
fold change (FC) [12]: 1.5
fold change (FC) [13]: 1.5
Activity [14]: Active
Activity [15]: Non-toxic
Activity [16]: Active
Activity [17]: Active
Activity [18]: Active
Activity [19]: Active
fold change (FC) [20]: 1.5

COC(=O)c1cc2cc(C=O)cc(C(C)(C)C)c2oc1=O
Activity [4]: inactive

CCOC(=O)C1=C(C)NC2=C(C(=O)CCC2)C1c1cc(C(C)(C)C)c2oc(=O)c(C(=O)OC)cc2c1 (racemic)
Activity [1]: inactive
EC50 [2]: 1260 nM
Concentration giving maximum ALP activity [3]: 1 pM
Activity [4]: 4%

CCC(C)c1cc(C2C(C(=O)OC)=C(C)NC(C)=C2C(=O)OC)cc2cc(C(=O)OC)c(=O)oc12 (centres undefined)
Activity [1]: 12%
EC50 [2]: 1190 nM
fold change (FC) [5]: 1.5
Activity [6]: Active
Activity [7]: Active
Activity [8]: Active
Concentration giving maximum ALP activity [3]: 1 pM
Activity [4]: 30%
Concentration for maximum mineralization [9]: 1 pM
fold change (FC) [10]: 1.5
Activity [11]: Active
fold change (FC) [12]: 1.5
fold change (FC) [13]: 1.5
Activity [14]: Active
Activity [15]: Non-toxic
Activity [16]: Active
Activity [17]: Active
Activity [18]: Active
Activity [19]: Active
fold change (FC) [20]: 1.5

CCOC(=O)c1cc2cc(C3C(C(=O)OC)=C(C)NC4=C3C(=O)CC(C)(C)C4)cc(C(C)CC)c2oc1=O (racemic)
Activity [1]: 16%
EC50 [2]: 1190 nM
Concentration giving maximum ALP activity [3]: 1 pM
Activity [4]: 39%

COC(=O)C1=C(C)NC2=C(C(=O)CCC2)C1c1cc(C(C)(C)C)c2oc(=O)c(C(=O)OC)cc2c1 (racemic)
Activity [1]: inactive
EC50 [2]: 1340 nM
Concentration giving maximum ALP activity [3]: 100 pM
Activity [4]: 14%

CCOC(=O)C1=C(C)NC(C)=C(C(=O)OCC)C1c1cc(C(C)CC)c2oc(=O)c(C(=O)OC)cc2c1 (centres undefined)
Activity [1]: inactive
EC50 [2]: 1140 nM
Concentration giving maximum ALP activity [3]: 100 pM
Activity [4]: 5%

CCOC(=O)c1cc2cc(C3C(C(=O)OC)=C(C)NC4=C3C(=O)CCC4)cc(C(C)CC)c2oc1=O (racemic)
Activity [1]: inactive
EC50 [2]: 1230 nM
Concentration giving maximum ALP activity [3]: 100 pM
Activity [4]: 12%
